In brackets after ≈: the same amount, converted by molar mass.
Columns and labels:
Pichia kudriavzevii [1] = test: Antifungal activity against Candida krusei ATCC 34135 assessed as inhibition of fungal growth incubated for 24 hrs by broth microdilution method; format: functional
Summary of the method: (§1)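 Broth microdilution per CLSI guidelines against clinical isolates, incubated at 35 °C for 24 h (Candida, Aspergillus) or 48 h (Cryptococcus). MIC was the lowest concentration giving 50% growth inhibition.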

[2] = Antifungal activity against Cryptococcus gattii NR 43216 assessed as inhibition of fungal growth incubated for 48 hrs by broth microdilution method; format: functional, Cryptococcus gattii VGI; summary of the method: as §1
Candida albicans [3] = test: Antifungal activity against wild type Candida albicans SC5314 assessed as inhibition of fungal growth; format: functional
[4] = Antifungal activity against Cryptococcus gattii NR 43214 assessed as inhibition of fungal growth incubated for 48 hrs by broth microdilution method; format: functional, Cryptococcus gattii VGI; summary of the method: as §1
[5] = Selectivity ratio of CC50 for cytotoxicity against African green monkey Vero cells to MIC for antifungal activity against Cryptococcus gattii NR 43210; format: toxicity, cell-based
[6] = Selectivity ratio of CC50 for cytotoxicity against human Caco-2 cells to MIC for antifungal activity against Cryptococcus gattii NR 43209; format: toxicity, cell-based
[7] = Selectivity ratio of CC50 for cytotoxicity against human Caco-2 cells to MIC for antifungal activity against Cryptococcus neoformans NR 41298; format: toxicity, cell-based
Cryptococcus neoformans [8] = test: Antifungal activity against Cryptococcus neoformans NR 48773 assessed as inhibition of fungal growth incubated for 48 hrs by broth microdilution method; format: functional
Summary of the method: (§2)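 Clinical isolate; CLSI broth microdilution over a range of concentrations (media listed: RPMI 1640, MOPS, YPD). MIC read as lowest concentration inhibiting growth by 50% after 48 h incubation at 35 °C.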

Clostridioides difficile = test: Antibacterial activity against Clostridium difficile ATCC BAA1870 assessed as inhibition of bacterial growth; format: functional
[9] = Selectivity ratio of CC50 for cytotoxicity against human Caco-2 cells to MIC for antifungal activity against Cryptococcus neoformans NR 41299; format: toxicity, cell-based
Candida parapsilosis [10] = test: Antifungal activity against Candida parapsilosis CAB 502638 assessed as inhibition of fungal growth incubated for 24 hrs by broth microdilution method; format: functional; details: Lodderomyces parapsilosis; summary of the method: as §1
[11] = Plasma concentration in Sprague-Dawley rat at 25 mg/kg, po administered as single dose and measured within few minutes by LC/MS/MS analysis; format: ADME, organism-based; details: in vivo
Summary of the method: (§3)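 Male naïve Sprague–Dawley rats (n=3) received a single 25 mg kg−1 oral gavage dose in 5% ethanol/45% PEG 400/50% water. EDTA-K2 blood was sampled over 24 h post-dose. Plasma levels were measured by LC/MS/MS after acetonitrile protein precipitation, and parameters came from two-compartment analysis.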

[12] = Antifungal activity against Cryptococcus gattii NR 43209 assessed as inhibition of fungal growth incubated for 48 hrs by broth microdilution method; format: functional, Cryptococcus gattii VGI; summary of the method: as §1
[13] = Selectivity ratio of CC50 for cytotoxicity against African green monkey Vero cells to MIC for antifungal activity against Cryptococcus gattii NR 43214; format: toxicity, cell-based
[14] = Antifungal activity against Cryptococcus gattii NR 43210 assessed as inhibition of fungal growth incubated for 48 hrs by broth microdilution method; format: functional, Cryptococcus gattii VGI; summary of the method: as §1
Lactobacillus gasseri = test: Antibacterial activity against Lactobacillus gasseri HM400 assessed as inhibition of bacterial growth; format: toxicity, organism-based
Escherichia coli = test: Antibacterial activity against Escherichia coli JW55031 harboring tolC mutant assessed as inhibition of bacterial growth; format: functional
Aspergillus fumigatus [15] = test: Antifungal activity against Aspergillus fumigatus NR 35304 assessed as inhibition of fungal growth incubated for 24 hrs by broth microdilution method; format: functional; summary of the method: as §1
Pichia kudriavzevii [16] = test: Antifungal activity against Candida krusei CAB 396420 assessed as inhibition of fungal growth incubated for 24 hrs by broth microdilution method; format: functional; summary of the method: as §1
[17] = Selectivity ratio of CC50 for cytotoxicity against African green monkey Vero cells to MIC for antifungal activity against Cryptococcus neoformans NR 41298; format: toxicity, cell-based
[18] = Selectivity ratio of CC50 for cytotoxicity against African green monkey Vero cells to MIC for antifungal activity against Cryptococcus neoformans NR 41300; format: toxicity, cell-based
Candida albicans [19] = test: Antifungal activity against Candida albicans ATCC 10231 assessed as inhibition of fungal growth incubated for 24 hrs by broth microdilution method; format: functional; summary of the method: as §1
[20] = Volume of distribution in Sprague-Dawley rat at 25 mg/kg, po administered as single dose by LC/MS/MS analysis; format: ADME, organism-based; details: in vivo
Summary of the method: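 Male naïve Sprague–Dawley rats (n = 3) received a single 25 mg kg−1 dose by oral gavage in 5% ethanol/45% PEG 400/50% water. EDTA-K2 blood was sampled over 24 h. Plasma levels were measured by LC/MS/MS after acetonitrile protein precipitation, and parameters came from two-compartment analysis.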

[Candida] auris [21] = Antifungal activity against Candida auris 382 assessed as inhibition of fungal growth incubated for 24 hrs by broth microdilution method; format: functional; details: Candidozyma auris
Summary of the method: (§4)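 Clinical isolate; CLSI broth microdilution over a range of concentrations (media listed: RPMI 1640, MOPS, YPD). MIC taken as lowest concentration giving 50% growth inhibition after 24 h at 35 °C.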

[22] = Selectivity ratio of CC50 for cytotoxicity against human Caco-2 cells to MIC for antifungal activity against Cryptococcus gattii NR 43213; format: toxicity, cell-based
[23] = Selectivity ratio of CC50 for cytotoxicity against human Caco-2 cells to MIC for antifungal activity against Cryptococcus neoformans NR 48767; format: toxicity, cell-based
[24] = Clearance in Sprague-Dawley rat at 25 mg/kg, po administered as single dose by LC/MS/MS analysis; format: ADME, organism-based; details: in vivo; summary of the method: as §3
[25] = Selectivity ratio of CC50 for cytotoxicity against human Caco-2 cells to MIC for antifungal activity against Cryptococcus neoformans NR 48770; format: toxicity, cell-based
Candida parapsilosis [26] = test: Antifungal activity against Candida parapsilosis ATCC 22019 assessed as inhibition of fungal growth incubated for 24 hrs by broth microdilution method; format: functional; details: Lodderomyces parapsilosis; summary of the method: as §4
Cryptococcus neoformans [27] = test: Antifungal activity against Cryptococcus neoformans NR 41298 assessed as inhibition of fungal growth incubated for 48 hrs by broth microdilution method; format: functional; summary of the method: as §2
[28] = Antibacterial activity against Lactobacillus casei HM334 assessed as inhibition of bacterial growth; format: toxicity; details: lacticaseibacillus casei
[29] = Antibacterial activity against Lactobacillus crispatus HM370 assessed as inhibition of bacterial growth; format: toxicity
[Candida] auris [30] = Antifungal activity against Candida auris 381 assessed as inhibition of fungal growth incubated for 24 hrs by broth microdilution method; format: functional; details: Candidozyma auris; summary of the method: as §4
[31] = AUC in Sprague-Dawley rat at 25 mg/kg, po administered as single dose by LC/MS/MS analysis; format: ADME, organism-based; set-up: dose 25 mg/kg, route po; details: in vivo; summary of the method: as §3
[32] = Cmax in Sprague-Dawley rat at 25 mg/kg, po administered as single dose by LC/MS/MS analysis; format: ADME, organism-based; set-up: dose 25 mg/kg, route po; details: in vivo; summary of the method: as §3
[33] = Selectivity ratio of CC50 for cytotoxicity against African green monkey Vero cells to MIC for antifungal activity against Cryptococcus gattii NR 43213; format: toxicity, cell-based
[34] = Antifungal activity against Cryptococcus gattii NR 43213 assessed as inhibition of fungal growth incubated for 48 hrs by broth microdilution method; format: functional, Cryptococcus gattii VGI; summary of the method: as §1
Aspergillus fumigatus [35] = test: Antifungal activity against Aspergillus fumigatus NR 35303 assessed as inhibition of fungal growth incubated for 24 hrs by broth microdilution method; format: functional; summary of the method: as §1
[36] = Selectivity ratio of CC50 for cytotoxicity against African green monkey Vero cells to MIC for antifungal activity against Cryptococcus neoformans NR 48770; format: toxicity, cell-based

Compound: Cc1nc(-c2ccc3ccccc3c2)sc1-c1nnc(N[C@@H]2CCCC[C@H]2N)o1 (relative stereo)
- MIC (Pichia kudriavzevii [1]): 1 µg/mL (≈ 2.47 µM)
- MIC [2]: 2 µg/mL (≈ 4.93 µM)
- MIC (Candida albicans [3]): 1 µg/mL (≈ 2.47 µM)
- MIC [4]: 1 µg/mL (≈ 2.47 µM)
- selectivity ratio [5]: 64
- selectivity ratio [6]: 64
- selectivity ratio [7]: 64
- MIC (Cryptococcus neoformans [8]): 2 µg/mL (≈ 4.93 µM)
- MIC (Clostridioides difficile): 32 µg/mL (≈ 78.9 µM)
- selectivity ratio [9]: 64
- MIC (Candida parapsilosis [10]): 1 µg/mL (≈ 2.47 µM)
- Cp [11]: 1 µg/mL
- MIC [12]: 1 µg/mL (≈ 2.47 µM)
- selectivity ratio [13]: 64
- MIC [14]: 1 µg/mL (≈ 2.47 µM)
- MIC (Lactobacillus gasseri): > 128 µg/mL
- MIC (Escherichia coli): > 64 µg/mL
- MIC (Aspergillus fumigatus [15]): 4 µg/mL (≈ 9.86 µM)
- MIC (Pichia kudriavzevii [16]): 1 µg/mL (≈ 2.47 µM)
- selectivity ratio [17]: 64
- selectivity ratio [18]: 64
- MIC (Candida albicans [19]): 4 µg/mL (≈ 9.86 µM)
- Vd [20]: 1.64 L
- MIC ([Candida] auris [21]): 2 µg/mL (≈ 4.93 µM)
- selectivity ratio [22]: 64
- selectivity ratio [23]: 64
- CL/F [24]: 5.33 mL/min
- selectivity ratio [25]: 64
- MIC (Candida parapsilosis [26]): 1 µg/mL (≈ 2.47 µM)
- MIC (Cryptococcus neoformans [27]): 1 µg/mL (≈ 2.47 µM)
- MIC [28]: > 128 µg/mL
- MIC [29]: > 128 µg/mL
- MIC ([Candida] auris [30]): 2 µg/mL (≈ 4.93 µM)
- AUC [31]: 79200 ng·h/mL
- Cmax [32]: 9400 ng/mL
- selectivity ratio [33]: 64
- MIC [34]: 2 µg/mL (≈ 4.93 µM)
- MIC (Aspergillus fumigatus [35]): 4 µg/mL (≈ 9.86 µM)
- selectivity ratio [36]: 64

Compound: Cc1nc(-c2ccc3ccccc3c2)sc1-c1nnc(N[C@@H]2CCCC[C@@H]2N)o1 (relative stereo)
- MIC (Pichia kudriavzevii [1]): 1 µg/mL (≈ 2.47 µM)
- MIC [2]: 2 µg/mL (≈ 4.93 µM)
- MIC (Candida albicans [3]): 1 µg/mL (≈ 2.47 µM)
- MIC [4]: 2 µg/mL (≈ 4.93 µM)
- selectivity ratio [5]: 64
- selectivity ratio [6]: 64
- selectivity ratio [7]: 64
- MIC (Cryptococcus neoformans [8]): 2 µg/mL (≈ 4.93 µM)
- MIC (Clostridioides difficile): 64 µg/mL (≈ 158 µM)
- selectivity ratio [9]: 64
- MIC (Candida parapsilosis [10]): 1 µg/mL (≈ 2.47 µM)
- MIC [12]: 1 µg/mL (≈ 2.47 µM)
- selectivity ratio [13]: 64
- MIC [14]: 1 µg/mL (≈ 2.47 µM)
- MIC (Lactobacillus gasseri): > 128 µg/mL
- MIC (Escherichia coli): > 64 µg/mL
- MIC (Aspergillus fumigatus [15]): 4 µg/mL (≈ 9.86 µM)
- MIC (Pichia kudriavzevii [16]): 1 µg/mL (≈ 2.47 µM)
- selectivity ratio [17]: 64
- selectivity ratio [18]: 64
- MIC (Candida albicans [19]): 4 µg/mL (≈ 9.86 µM)
- MIC ([Candida] auris [21]): 2 µg/mL (≈ 4.93 µM)
- selectivity ratio [22]: 64
- selectivity ratio [23]: 64
- selectivity ratio [25]: 64
- MIC (Candida parapsilosis [26]): 1 µg/mL (≈ 2.47 µM)
- MIC (Cryptococcus neoformans [27]): 1 µg/mL (≈ 2.47 µM)
- MIC [28]: 128 µg/mL (≈ 316 µM)
- MIC [29]: > 128 µg/mL
- MIC ([Candida] auris [30]): 2 µg/mL (≈ 4.93 µM)
- selectivity ratio [33]: 64
- MIC [34]: 2 µg/mL (≈ 4.93 µM)
- MIC (Aspergillus fumigatus [35]): 8 µg/mL (≈ 19.7 µM)
- selectivity ratio [36]: 64

— ChEMBL document CHEMBL5329183, “Naphthylthiazoles: a class of broad-spectrum antifungals” (RSC Med Chem, 2023)
